Values joined by “and” are separate entries in the source; they are usually repeats but may differ in a detail not shown here. Identical values can stand only once.
What follows are compounds tested on HEK-293T (assay: Multiplex assay against HEK293T). Details: human, 12 h, 1 µM, compound concentration 1 uM.
Type: toxicity, cell-based
Method in brief: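 Tubulin, mitochondrial-mass and membrane-permeability phenotypes are per cents of healthy-nucleus cells. Cells were gated by CellPathfinder machine learning into Hoechst high-intensity objects or normal cells, normal cells into healthy, pyknosed or fragmented nuclei, and pyknosed cells into mitotic or apoptotic. Before that, live cells stained at seeding with Hoechst33342, BioTracker Green Microtubule Cytoskeleton Dye, MitoTracker Red and Annexin V Alexa Fluor 680 were imaged on a CQ1 microscope at 37°C and 5% CO2 after compound addition.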
In the case of Cc1c(C(=O)NCCCN(C)C)sc2ncnc(Nc3ccc(F)cc3OC(C)CF)c12 (configuration not stated), the “Population Apoptotic (%)” value is reported as 8.15% and 7.44%, the “Population Fragmented Nuclei (%)” value is reported as 1.52% and 6.08% and the “Population Hoechst High Intensity Objects (%)” value is reported as 0%. The “Population Membrane Permeable-Phenotype (%)” value was 0.79% and 5.56%, the “Population Mitochondria Different-Phenotype (%)” value was 38.58% and 38.89% and the “Population Mitotic Cells (%)” value was 91.85% and 92.56%. For the same compound, the “Population Normal (%)” value was 100%, the “Population Pyknosed Nuclei (%)” value was 34.18% and 81.76% and the “Total Cell Count” value was 395 and 148.
Cc1cc(=O)n(C)c2cc(N3C(=O)CC[C@H](NS(=O)(=O)CC(C)C)[C@H]3c3ccc(Cl)cc3)ccc12 was tested, and the “Population Apoptotic (%)” value was 43% and 63%, the “Population Fragmented Nuclei (%)” value was 7% and 6% and the “Population Healthy Nuclei (%)” value was 83% and 78%. The “Population Hoechst High Intensity Objects (%)” value was 8% and 6%, the “Population Membrane Permeable-Phenotype (%)” value was 0% and the “Population Mitochondria Different-Phenotype (%)” value was 41% and 53%. The “Population Mitotic Cells (%)” value was 56% and 36%, the “Population Normal (%)” value was 91% and 93% and the “Population Pyknosed Nuclei (%)” value was 8% and 14%. The “Population Tubulin-Different-Phenotype (%)” value was 32% and 14% and the “Total Cell Count” value was 454 and 265.

Same assay, conditions: human, 12 h, 10 µM, compound concentration 10 uM
For Cc1c(C(=O)NCCCN(C)C)sc2ncnc(Nc3ccc(F)cc3OC(C)CF)c12 (configuration not stated), the “Population Apoptotic (%)” value was 12.67% and 12.38%, the “Population Fragmented Nuclei (%)” value was 1.93% and 0.83% and the “Population Healthy Nuclei (%)” value was 25.6% and 12.4%. The “Population Hoechst High Intensity Objects (%)” value was 0%, the “Population Mitotic Cells (%)” value was 87.33% and 87.62% and the “Population Normal (%)” value was 100%. For the same compound, the “Population Pyknosed Nuclei (%)” value was 72.46% and 86.78%, the “Population Tubulin-Different-Phenotype (%)” value was 81.13% and 53.33% and the “Total Cell Count” value was 207 and 121.
With Cc1cc(=O)n(C)c2cc(N3C(=O)CC[C@H](NS(=O)(=O)CC(C)C)[C@H]3c3ccc(Cl)cc3)ccc12 the “Population Apoptotic (%)” value was 47% and 50%, the “Population Fragmented Nuclei (%)” value was 4% and 6% and the “Population Healthy Nuclei (%)” value was 70% and 66%. For the same compound, the “Population Hoechst High Intensity Objects (%)” value was 11% and 16%, the “Population Membrane Permeable-Phenotype (%)” value was 0% and the “Population Mitochondria Different-Phenotype (%)” value was 75% and 86%. For the same compound, the “Population Mitotic Cells (%)” value was 52% and 49%, the “Population Normal (%)” value was 88% and 83% and the “Population Pyknosed Nuclei (%)” value was 24% and 27%. For the same compound, the “Population Tubulin-Different-Phenotype (%)” value was 81% and 66% and the “Total Cell Count” value was 368 and 331.

Same assay, conditions: human, 24 h, 1 µM, compound concentration 1 uM
In the case of Cc1c(C(=O)NCCCN(C)C)sc2ncnc(Nc3ccc(F)cc3OC(C)CF)c12 (configuration not stated), the “Population Apoptotic (%)” value is reported as 11.02% and 10.43%, the “Population Fragmented Nuclei (%)” value is reported as 2.43% and 2.58% and the “Population Hoechst High Intensity Objects (%)” value is reported as 0%. For the same compound, the “Population Membrane Permeable-Phenotype (%)” value was 0.68% and 2.78%, the “Population Mitochondria Different-Phenotype (%)” value was 18.96% and 11.11% and the “Population Mitotic Cells (%)” value was 88.98% and 89.57%. The “Population Normal (%)” value was 100% and the “Population Tubulin-Different-Phenotype (%)” value was 36.57% and 13.89%.
Cc1cc(=O)n(C)c2cc(N3C(=O)CC[C@H](NS(=O)(=O)CC(C)C)[C@H]3c3ccc(Cl)cc3)ccc12 was tested, and the “Population Apoptotic (%)” value was 33% and 36%, the “Population Fragmented Nuclei (%)” value was 9% and 4% and the “Population Healthy Nuclei (%)” value was 81% and 82%. The “Population Hoechst High Intensity Objects (%)” value was 4% and 5%, the “Population Membrane Permeable-Phenotype (%)” value was 0% and 1% and the “Population Mitochondria Different-Phenotype (%)” value was 25% and 42%. The “Population Mitotic Cells (%)” value was 66% and 63%, the “Population Normal (%)” value was 95% and 94% and the “Population Pyknosed Nuclei (%)” value was 9% and 13%. The “Population Tubulin-Different-Phenotype (%)” value was 19% and 17% and the “Total Cell Count” value was 646 and 327.

Same assay, conditions: human, 24 h, 10 µM, compound concentration 10 uM
Cc1c(C(=O)NCCCN(C)C)sc2ncnc(Nc3ccc(F)cc3OC(C)CF)c12 (configuration not stated) was tested, and the “Population Apoptotic (%)” value was 33.73% and 30.77%, the “Population Fragmented Nuclei (%)” value was 1.65% and 0% and the “Population Healthy Nuclei (%)” value was 29.75% and 17.27%. The “Population Hoechst High Intensity Objects (%)” value was 0%, the “Population Membrane Permeable-Phenotype (%)” value was 1.39% and 0% and the “Population Mitochondria Different-Phenotype (%)” value was 69.44% and 26.32%. The “Population Mitotic Cells (%)” value was 66.27% and 69.23%, the “Population Normal (%)” value was 100% and the “Population Pyknosed Nuclei (%)” value was 68.6% and 82.73%. The “Population Tubulin-Different-Phenotype (%)” value was 80.56% and 73.68% and the “Total Cell Count” value was 242 and 110.
With Cc1cc(=O)n(C)c2cc(N3C(=O)CC[C@H](NS(=O)(=O)CC(C)C)[C@H]3c3ccc(Cl)cc3)ccc12 the “Population Apoptotic (%)” value was 34% and 76%, the “Population Fragmented Nuclei (%)” value was 7% and 8% and the “Population Healthy Nuclei (%)” value was 72% and 67%. For the same compound, the “Population Hoechst High Intensity Objects (%)” value was 9% and 22%, the “Population Membrane Permeable-Phenotype (%)” value was 0% and the “Population Mitochondria Different-Phenotype (%)” value was 67% and 85%. The “Population Mitotic Cells (%)” value was 65% and 23%, the “Population Normal (%)” value was 90% and 77% and the “Population Pyknosed Nuclei (%)” value was 19% and 23%. The “Population Tubulin-Different-Phenotype (%)” value was 67% and 71% and the “Total Cell Count” value was 419 and 328.

Same assay, conditions: human, 48 h, 1 µM, compound concentration 1 uM
With Cc1c(C(=O)NCCCN(C)C)sc2ncnc(Nc3ccc(F)cc3OC(C)CF)c12 (configuration not stated) the “Population Apoptotic (%)” value was 9.92% and 23.86%, the “Population Fragmented Nuclei (%)” value was 3.85% and 2.43% and the “Population Healthy Nuclei (%)” value was 86.64% and 54.85%. The “Population Hoechst High Intensity Objects (%)” value was 0%, the “Population Membrane Permeable-Phenotype (%)” value was 6.37% and 1.77% and the “Population Mitochondria Different-Phenotype (%)” value was 17.27% and 49.56%. The “Population Mitotic Cells (%)” value was 90.08% and 76.14% and the “Population Normal (%)” value was 100%.
For Cc1cc(=O)n(C)c2cc(N3C(=O)CC[C@H](NS(=O)(=O)CC(C)C)[C@H]3c3ccc(Cl)cc3)ccc12, the “Population Apoptotic (%)” value was 25% and 31%, the “Population Fragmented Nuclei (%)” value was 14% and 11% and the “Population Healthy Nuclei (%)” value was 78% and 79%. For the same compound, the “Population Hoechst High Intensity Objects (%)” value was 3% and 7%, the “Population Membrane Permeable-Phenotype (%)” value was 0% and the “Population Mitochondria Different-Phenotype (%)” value was 17% and 20%. The “Population Mitotic Cells (%)” value was 74% and 68%, the “Population Normal (%)” value was 96% and 92% and the “Population Pyknosed Nuclei (%)” value was 6% and 9%. For the same compound, the “Population Tubulin-Different-Phenotype (%)” value was 15% and 17% and the “Total Cell Count” value was 985 and 454.

Same assay, conditions: human, 48 h, 10 µM, compound concentration 10 uM
In the case of Cc1c(C(=O)NCCCN(C)C)sc2ncnc(Nc3ccc(F)cc3OC(C)CF)c12 (configuration not stated), the “Population Apoptotic (%)” value is reported as 42.07% and 65.33%, the “Population Fragmented Nuclei (%)” value is reported as 1.78% and 1.64% and the “Population Healthy Nuclei (%)” value is reported as 46.62% and 36.89%. For the same compound, the “Population Hoechst High Intensity Objects (%)” value was 0.35% and 0.81%, the “Population Membrane Permeable-Phenotype (%)” value was 1.53% and 0% and the “Population Mitochondria Different-Phenotype (%)” value was 90.84% and 55.56%. For the same compound, the “Population Mitotic Cells (%)” value was 57.93% and 34.67%, the “Population Normal (%)” value was 99.65% and 99.19% and the “Population Pyknosed Nuclei (%)” value was 51.6% and 61.48%. For the same compound, the “Population Tubulin-Different-Phenotype (%)” value was 30.53% and 82.22% and the “Total Cell Count” value was 282 and 123.
With Cc1cc(=O)n(C)c2cc(N3C(=O)CC[C@H](NS(=O)(=O)CC(C)C)[C@H]3c3ccc(Cl)cc3)ccc12 the “Population Apoptotic (%)” value was 56% and 66%, the “Population Fragmented Nuclei (%)” value was 12% and the “Population Healthy Nuclei (%)” value was 77% and 67%. The “Population Hoechst High Intensity Objects (%)” value was 10% and 19%, the “Population Membrane Permeable-Phenotype (%)” value was 1% and 0% and the “Population Mitochondria Different-Phenotype (%)” value was 67% and 76%. The “Population Mitotic Cells (%)” value was 43% and 33%, the “Population Normal (%)” value was 89% and 80% and the “Population Pyknosed Nuclei (%)” value was 10% and 19%. For the same compound, the “Population Tubulin-Different-Phenotype (%)” value was 58% and 56% and the “Total Cell Count” value was 548 and 371.

From ChEMBL document CHEMBL5724801, “EUbOPEN Chemogenomics Library - Multiplex” (2024)
